# DENV2 CPE = inhibitors of DENV2 cytopathic effect, primary screen, cell-based, plate reader, single concentration; AID 651640, 2012; CPE inhibition, % at 9.99 µM; 350,000 tested, 1.7% active; DENV2-infected cells, cytopathic effect rescue; in the data active means CPE inhibition above about 20%, passing the limit was not always enough; inconclusive means no clear call, values can overlap the other calls; tested in BHK-21 cells
# E-selectin induc = E-selectin induction in HUVECs, primary screen, imaging, HUVEC, immunofluorescence imaging, single point. normalized: neutral wells 0, TNF-alpha wells 100. activation, % at 7.58 µM. 260,000 tested, 0.37% active;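 active means mean E-selectin-positive cell signal at least 10% of the positive control, reached in at least 60% of replicates, without over 20% cell loss; inconclusive means no rule given, readout overlaps actives, possibly toxicity-flagged; inactive means the rest, including those meeting only one limit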
#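 Test system: HUVEC; input: 3,000 HUVEC/well; measured by: immunofluorescence imaging; read-out: % PE-positive cells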
# SIRT5 inh = SIRT5 desuccinylase inhibitors, primary screen, biochemical, fluorescence imaging, single point, set 5. NAD-dependent protein deacylase sirtuin-5, mitochondrial (Homo sapiens), Q9NXA8. Purified SirT5, succinyl-peptide AMC, trypsin-coupled fluorescence. inhibition, % at 15 µM. 330,000 tested, 1.1% active; in the data active means inhibition above about 15%; inconclusive means no clear call, values can overlap the other calls
# Target sequence (Q9NXA8 whole entry, looked up): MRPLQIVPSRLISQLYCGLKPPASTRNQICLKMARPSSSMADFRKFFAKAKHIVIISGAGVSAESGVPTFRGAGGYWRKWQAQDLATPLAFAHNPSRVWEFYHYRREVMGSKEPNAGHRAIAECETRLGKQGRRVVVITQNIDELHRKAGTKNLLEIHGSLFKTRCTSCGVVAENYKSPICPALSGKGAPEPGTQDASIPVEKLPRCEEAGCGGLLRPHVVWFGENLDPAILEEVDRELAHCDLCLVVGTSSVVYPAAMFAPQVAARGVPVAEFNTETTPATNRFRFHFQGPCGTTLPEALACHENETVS
# Numbers stand for hits; n = inactive; u = inconclusive; x = no result given. Rows were chosen to be rich in hits. Some 2.8% of all compounds tested hit in one or more screens of this group.
SMILES,DENV2 CPE,E-selectin induc,SIRT5 inh
C[C@@H]1CN([C@H](C)CO)C(=O)c2cccc(NC(=O)Nc3ccc4c(c3)OCO4)c2O[C@H]1CN(C)C(=O)Nc1ccc(C(F)(F)F)cc1,n,37.8,n
C[C@@H]1CN([C@@H](C)CO)C(=O)c2cccc(NS(C)(=O)=O)c2O[C@H]1CN(C)C(=O)Nc1ccc(C(F)(F)F)cc1,79.0,x,n
C[C@H](CO)N1C[C@H](C)[C@@H](CN(C)Cc2ccc(-c3ccccc3)cc2)Oc2c(NC(=O)Nc3cccc4ccccc34)cccc2C1=O,x,90.5,x
CCNC(=O)C[C@H]1CC[C@H]2[C@@H](COc3ccc(NC(=O)Nc4c(C)noc4C)cc3C(=O)N2C)O1,n,n,n
O=C(C1CCC1)N1CC[C@@H]2[C@H](CO)Nc3ccc(-c4cccc(F)c4)cc3[C@@H]21,x,n,x
COc1ccc(CC(=O)c2ccc(OC)c(OC)c2)cc1,n,n,n
C[C@H]1CN([C@@H](C)CO)C(=O)c2cc(C3=CCCCC3)cnc2O[C@@H]1CN(C)C(=O)c1ccccn1,n,n,n
C/C=C/c1ccc([C@@H]2[C@H](CO)N(C(=O)C3CC3)[C@H]2CN(CC)C(C)=O)cc1,n,n,n
O=C(NC(=S)N1CCN(c2ccc(F)cc2)CC1)c1cccs1,n,x,n
C[C@H](CO)N1C[C@H](C)[C@H](CN(C)C(=O)Nc2ccccc2)Oc2c(NC(=O)Nc3ccccc3)cccc2C1=O,n,n,n
COCC(=O)Nc1ccc2c(c1)OC[C@H](C)N(C(=O)CC1CC1)C[C@@H](C)[C@@H](OC)CN(C)C2=O,n,n,n
CCCN(CC(=O)Nc1ccccc1C)C(=O)C1CCN(S(=O)(=O)c2ccc3c(c2)OCCO3)CC1,n,x,n
COc1ccc(S(=O)(=O)N[C@@H]2CC[C@H](CC(=O)NCCc3ccccc3)O[C@H]2CO)cc1,n,n,n
C/C=C/[C@@H](CC(=O)N1Cc2ccccc2C[C@H]1CO)[Si](C)(C)c1ccc(OC)cc1,39.4,x,n
CCOC(=O)c1cccc(NC(=O)c2cc(C)nn2-c2ccccc2)c1,n,41,n
C[C@H](NC(=O)C[C@@H]1CC[C@@H](NC(=O)CN2CCOCC2)[C@H](CO)O1)c1ccccc1,n,n,n
O=C(NC1Cc2ccccc2C1)[C@@H]1[C@@H](CO)[C@@H]2Cn3c(ccc(C4=CCCCC4)c3=O)[C@@H]2N1CC1CC1,n,n,n
O=C(Cc1ccccn1)N[C@H]1CC[C@H](CCn2cc(-c3cccnc3)nn2)O[C@@H]1CO,58,n,n
C[C@H](CO)N1C[C@H](C)[C@H](CN(C)C(=O)c2ccccn2)Oc2ncc(C3=CCCCC3)cc2C1=O,62,n,n
CC1(C)CC(=O)C2=C(C1)NC(=O)NC2c1ccc(Cl)cc1 (stereo unspecified),23,x,n
O=C(C[C@H]1C=C[C@H](NS(=O)(=O)c2ccccc2)[C@@H](CO)O1)N1CCC(Cc2ccccc2)CC1,u,n,n
C[C@H](CO)N1C[C@H](C)[C@@H](CN(C)S(=O)(=O)c2ccccc2)Oc2ncc(C#CC3CCCCC3)cc2C1=O,n,n,n
CO[C@H]1CN(C)C(=O)c2cc(NS(=O)(=O)c3cccc(F)c3)ccc2OC[C@@H](C)NC[C@@H]1C,n,n,n
CC(O)(c1ccc(F)c(F)c1)c1nc(/C=C/c2ccc(C(F)(F)F)cc2)cs1 (stereo unspecified),u,n,n
C[C@@H]1CN([C@@H](C)CO)C(=O)c2cc(NC(=O)c3ccccc3)ccc2O[C@@H](C)CCCCO[C@@H]1CN(C)Cc1ccncc1,u,n,n
SMILES,DENV2 CPE,E-selectin induc,SIRT5 inh
C[C@@H]1CN([C@H](C)CO)C(=O)c2cc(C#CC3CCCCC3)cnc2O[C@H]1CN(C)S(=O)(=O)c1cccc(F)c1,n,n,n
CO[C@H]1CN(C)C(=O)c2cc(NC(C)=O)ccc2OC[C@H](C)N(S(=O)(=O)c2cn(C)cn2)C[C@H]1C,n,n,24
CO[C@H]1CN(C)C(=O)c2ccc(NC(C)=O)cc2OC[C@H](C)N(C(=O)c2cccnc2)C[C@@H]1C,n,n,x
C[C@@H]1CN([C@H](C)CO)C(=O)c2cccc(NC(=O)C3CC3)c2O[C@H]1CN(C)CC1CCCCC1,75.1,n,n
CCC(Oc1cccc(C)c1)C(=O)Nc1ccccc1C(=O)N1CCOCC1 (stereo unspecified),n,n,n
COc1ccccc1Cn1c(=S)[nH]c2cc(C(=O)N3CCN(c4ccccc4OC)CC3)ccc2c1=O,n,x,n
C[C@H]1CN([C@@H](C)CO)C(=O)c2cccc(NC(=O)C3CCCCC3)c2O[C@H]1CN(C)Cc1ccc(-c2ccccc2)cc1,x,n,x
O=C(CCN1CCCCC1)NCC[C@@H]1CC[C@H](NC(=O)C2CCCCC2)[C@H](CO)O1,n,n,n
O=C(NC1CCCCC1)N1CC(=O)N2[C@@H](CO)[C@@H](c3ccc(-c4cccnc4)cc3)[C@@H]2C1,n,n,n

# Screens: PubChem BioAssay, Broad Institute
